# Assay outcomes from PubChem.
# SIAE primary: inhibitors of human sialic acid acetylesterase SIAE. SIAE FP-Rh probe binding, fluorescence polarization. inhibition, % at 9.66 µM. hit rate 0.69% among 370,000;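 active = inhibition above a cutoff: mean of compounds within the control limits plus 3 SD of those, cut at about 17% in these data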;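 also: 0% = plate median of compound wells and 100% = probe without SIAE protein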
# UHRF1 MBD2 ctr: UHRF1 methyl-DNA binding inhibition. hit rate 0.75% among 370,000. inhibition, % at 4.4 µM. UHRF1 binding to methylated oligo, TR-FRET. Q96T88; in the data active = inhibition above about 21%;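 also: UHRF1 SRA domain binding a hemimethylated CpG hairpin DNA probe; 0% = median of test compound wells and 100% = reference inhibitor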
# MBD2 inh: MBD2-methylated oligo binding inhibition; hit rate 0.31% among 370,000; TR-FRET, MBD2 binding to methylated oligonucleotide; inhibition, % at 4.4 µM; Q9UBB5; in the data active = inhibition above about 13%
# LEDGF integ inh: blocks HIV-1 LEDGF/p75-dependent DNA integration; TR-FRET IN-LEDGF/p75 DNA integration, Eu/Cy5; hit rate 0.64% among 370,000; inhibition, % at 3.7 µM; AID 743269;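 active = inhibition above the screen-wide mean plus 3 SD, cut at about 13% in these data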;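 also: signal is the Cy5 over europium emission ratio at 671 and 618 nm; 0% = plate median of compound wells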
# PRMT1 inh: PRMT1 (human) inhibition, primary screen; recombinant PRMT1, activity-based probe fluorescence polarization; inhibition, % at 2.79 µM; hit rate 1.3% among 370,000; AID 652257;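 active = inhibition above about 21% made by adding two undisclosed values, limit read from the data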
# Target sequence (Q99873 whole entry, looked up): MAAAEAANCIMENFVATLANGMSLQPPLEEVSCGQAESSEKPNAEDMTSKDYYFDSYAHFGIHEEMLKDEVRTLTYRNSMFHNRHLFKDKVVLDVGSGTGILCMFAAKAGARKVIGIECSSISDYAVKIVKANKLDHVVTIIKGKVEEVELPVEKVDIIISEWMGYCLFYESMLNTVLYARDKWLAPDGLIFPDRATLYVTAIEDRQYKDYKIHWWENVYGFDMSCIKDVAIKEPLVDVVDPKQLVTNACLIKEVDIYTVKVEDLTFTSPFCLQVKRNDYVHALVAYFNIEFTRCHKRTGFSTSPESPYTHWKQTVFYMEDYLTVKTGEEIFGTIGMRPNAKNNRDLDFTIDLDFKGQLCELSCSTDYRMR
# TDP2 inh: blocks human TDP2 phosphodiesterase activity | inhibition, % at 12.8 µM | recombinant TDP2, T5PNP hydrolysis, p-nitrophenol absorbance 415 nm | O95551 | hit rate 0.34% among 370,000;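 active = inhibition above the mean of all tested compounds plus 3 SD, set per campaign, cut at about 25% in these data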;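 also: 0% = DMSO with enzyme and 100% = buffer with substrate but no TDP2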
#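 Test system: human TDP2 enzyme; Input: 120 nM TDP2 per well; Buffer or medium: Mg2+-containing Tris-HCl buffer, pH 7.5; Reagent: 5 mM T5PNP; Dosing: 12.8 µM single point, 1% DMSO; Incubation: reaction 2 h, 37 °C; Detection: p-Nitrophenol epi absorbance; Read-out: % inhibition relative to enzyme-containing and enzyme-free wells; Replicates: single well per compound.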
# SIAE inh conf: confirmation of human SIAE inhibitors; shares compounds with SIAE primary; SIAE FP-Rh activity-based probe, fluorescence polarization; inhibition, % at 9.66 µM; hit rate 13% among 2,300; AID 1117263;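 active = mean inhibition of the replicates above the hit cutoff set in the primary screen, cut at about 17% in these data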;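 also: 0% = SIAE with DMSO and probe and 100% = probe without SIAE; inhibitors lower polarization as more probe stays unbound to SIAE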
# An asterisk follows results filed as active; nt = no result shown. Shown are actives, neighbours in structure and some others; about 3.3% of the full set was active somewhere.
SMILES,SIAE primary,UHRF1 MBD2 ctr,MBD2 inh,LEDGF integ inh,PRMT1 inh,TDP2 inh,SIAE inh conf
CCCOP(=O)(OCCC)C(NC(=O)c1cc(OC)c(OC)c(OC)c1)c1ccccc1 (stereo unspecified),17*,0,-2,-2,-2,1,1
COc1ccc2c(c1)c(C(=O)CN1CCC3(CC1)OCCO3)c(C)n2Cc1ccccc1,68*,-3,3,0,1,2,-2
Cc1cc(C)cc(N2C(=O)NC(=O)/C(=C\c3cccn3-c3ccccc3)C2=O)c1,-4,6,-6,0,5,8,nt
O=C(O)COc1ccc(Cl)cc1Cl,4,0,1,2,-2,0,nt
CCCCN1C(=N)C(CC)(CC)C(=O)NC1=O,21*,-5,2,1,-2,9,1
O=C(N/N=C/c1c(O)n(Cc2ccccc2)c(=O)[nH]c1=O)c1ccccc1O,28*,-4,0,-4,2,-4,5
CCN1CCN(CC(=O)c2c(C)n(Cc3ccccc3)c3ccc(OC)cc23)CC1,-9,0,1,1,-2,2,nt
O=C(CN1C(=O)[C@@H](Cc2ccccc2)N=C(c2ccccc2)c2ccccc21)NC1CCCCC1,-8,-1,-1,-2,-1,-3,nt
C[C@@H]1CN([C@H](C)CO)C(=O)CCCn2nncc2CO[C@H]1CN(C)C(=O)Oc1cccc2ccccc12,-5,-3,2,3,-1,-9,nt
O=c1cccc2n1CC1CC2CN(S(=O)(=O)c2ccc(F)cc2)C1 (stereo unspecified),5,0,3,5,-4,5,nt
Cn1c(CN2CCN(C(=O)COc3ccccc3)CC2)nc2cc([N+](=O)[O-])ccc21,151*,-5,3,1,-2,14,-2
CCC1(CC)C(=N)N(C)C(=O)NC1=O,-1,1,2,0,0,3,nt
Nc1ccc(S(=O)(=O)N2CC3CC(C2)c2cccc(=O)n2C3)cc1 (stereo unspecified),17*,-1,-1,0,2,3,5
NP(=O)(OCC(F)(F)F)Oc1ccc(Cl)cc1 (stereo unspecified),20*,3,2,1,-1,0,12
CC(C)c1ccc(N2C(=O)NC(=O)/C(=C\c3cnc(-c4ccccc4)nc3)C2=O)cc1,-13,15,-1,-1,7,5,nt
C(#CCN1CCCCC1)COCc1ccccc1,21*,-1,-1,1,0,4,1
CC(C)(C)NC(=S)N1CCn2cccc2C1c1cccnc1 (stereo unspecified),21*,-3,-3,0,-3,7,2
